From PMC7181320 (ACS Central Science, 2020)
Entries after “also recorded” stand apart in the source; their conditions may differ. Where two headings read alike, the source gives them in different places.

How the values were obtained:
N-His6-FhuD2 = N-His6-FhuD2 (Staphylococcus aureus, UniProt Q7BGA5); assay: Intrinsic Trp fluorescence quenching binding assay, wild-type N-His6-FhuD2; parameters: species or system S. aureus
Procedure, shortened: (§1)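 Purified SBP constructs, truncated with an N-terminal His6 tag replacing the signal peptide. Binding of the fluorescent desferrioxamine probe, in metal-free and ferric forms, was read as quenching of the protein's intrinsic Trp fluorescence.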

N-His6-YxeB = N-His6-YxeB (Bacillus subtilis, UniProt P54941); assay: Intrinsic Trp fluorescence quenching binding assay, wild-type N-His6-YxeB; parameters: species or system B. subtilis
Procedure, shortened: as §1

Y256F N-His6-FhuD2 = Y256F N-His6-FhuD2 (Staphylococcus aureus, UniProt Q7BGA5, Y280F); assay: Intrinsic Trp fluorescence quenching binding assay, FhuD2 mutant Y256F; parameters: species or system S. aureus
Y106F N-His6-FhuD2 = Y106F N-His6-FhuD2 (Staphylococcus aureus, UniProt Q7BGA5, Y130F); assay: Intrinsic Trp fluorescence quenching binding assay, FhuD2 mutant Y106F; parameters: species or system S. aureus; conditions: FhuD2 variant Y106F
R175A N-His6-FhuD2 = biological target: T1, R175A N-His6-FhuD2 (Staphylococcus aureus, UniProt Q7BGA5, R199A); assay: Intrinsic Trp fluorescence quenching binding assay, FhuD2 mutant R175A; parameters: species or system S. aureus; conditions: FhuD2 variant R175A
T1 sequence (Q7BGA5 25-302 R199A): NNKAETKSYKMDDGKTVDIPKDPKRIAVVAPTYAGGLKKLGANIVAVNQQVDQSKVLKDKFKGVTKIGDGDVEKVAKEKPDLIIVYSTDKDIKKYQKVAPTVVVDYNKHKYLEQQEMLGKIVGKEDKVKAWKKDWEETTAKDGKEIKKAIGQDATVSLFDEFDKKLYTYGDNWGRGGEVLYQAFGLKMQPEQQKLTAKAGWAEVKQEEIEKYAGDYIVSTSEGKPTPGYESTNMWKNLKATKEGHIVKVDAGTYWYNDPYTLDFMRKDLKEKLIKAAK

W255A N-His6-FhuD2 = biological target: T2, W255A N-His6-FhuD2 (Staphylococcus aureus, UniProt Q7BGA5, W279A); assay: Intrinsic Trp fluorescence quenching binding assay, FhuD2 mutant W255A; parameters: species or system S. aureus; conditions: FhuD2 variant W255A
T2 sequence (Q7BGA5 25-302 W279A): T1 sequence (Q7BGA5 25-302 R199A)

Y254F N-His6-FhuD2 = biological target: T3, Y254F N-His6-FhuD2 (Staphylococcus aureus, UniProt Q7BGA5, Y278F); assay: Intrinsic Trp fluorescence quenching binding assay, FhuD2 mutant Y254F; parameters: species or system S. aureus; conditions: FhuD2 variant Y254F
T3 sequence (Q7BGA5 25-302 Y278F): T1 sequence (Q7BGA5 25-302 R199A)

Y167F N-His6-FhuD2 = biological target: T4, Y167F N-His6-FhuD2 (Staphylococcus aureus, UniProt Q7BGA5, Y191F); assay: Intrinsic Trp fluorescence quenching binding assay, FhuD2 mutant Y167F; parameters: species or system S. aureus; conditions: FhuD2 variant Y167F
T4 sequence (Q7BGA5 25-302 Y191F): T1 sequence (Q7BGA5 25-302 R199A)

Y169F N-His6-FhuD2 = biological target: T5, Y169F N-His6-FhuD2 (Staphylococcus aureus, UniProt Q7BGA5, Y193F); assay: Intrinsic Trp fluorescence quenching binding assay, FhuD2 mutant Y169F; parameters: species or system S. aureus; conditions: FhuD2 variant Y169F
T5 sequence (Q7BGA5 25-302 Y193F): T1 sequence (Q7BGA5 25-302 R199A)

W173A N-His6-FhuD2 = biological target: T6, W173A N-His6-FhuD2 (Staphylococcus aureus, UniProt Q7BGA5, W197A); assay: Intrinsic Trp fluorescence quenching binding assay, FhuD2 mutant W173A; parameters: species or system S. aureus; conditions: FhuD2 variant W173A
T6 sequence (Q7BGA5 25-302 W197A): T1 sequence (Q7BGA5 25-302 R199A)

[1] = Apparent KFe measurement by EDTA competition assay; format: physicochemical; conditions: 1.2 equiv EDTA, HEPES buffer pH 7.4
Procedure, shortened: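 Ferric siderophore (ferrioxamine B or E) treated with 1.2 equiv EDTA, with or without stoichiometric FhuD2. Remaining ferric siderophore is followed continuously by absorbance at 427 nm and expressed as relative percentage remaining. Apparent log KFe is calculated from the decay plots. At least two independent trials are run, with standard deviations reported.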

SBPs (FhuD2 or YxeB) = format: biochemical, S. aureus and B. subtilis; conditions: SBP-catalyzed exchange, FhuD2 and YxeB
Procedure, shortened: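 Truncated SBPs (FhuD2 or YxeB), each expressed with an N-terminal His6 tag in place of the signal peptide, at 100 nM with 4 μM ferric donor (FOB, FOE or human holo-transferrin). Started by adding 2 μM DFO-NBD probe, then fluorescence followed continuously (ex 475 nm; em 565 nm). Percent change in relative emission taken at 15 min against a matching no-SBP reaction.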

Y256F = Y256F (Staphylococcus aureus, UniProt Q7BGA5, Y280F); assay: Intrinsic Trp fluorescence quenching; format: binding; conditions: read-out: app Kd; SD, n = 2
Y106F = Y106F (Staphylococcus aureus, UniProt Q7BGA5, Y130F); assay: Intrinsic Trp fluorescence quenching; format: binding; conditions: read-out: app Kd; SD, n = 2
R175A = R175A (Staphylococcus aureus, UniProt Q7BGA5, R199A); assay: Intrinsic Trp fluorescence quenching; format: binding; conditions: read-out: app Kd; SD, n = 2
Y254F = Y254F (Staphylococcus aureus, UniProt Q7BGA5, Y278F); assay: Intrinsic Trp fluorescence quenching; format: binding; conditions: read-out: app Kd; SD, n = 2
Y169F = Y169F (Staphylococcus aureus, UniProt Q7BGA5, Y193F); assay: Intrinsic Trp fluorescence quenching; format: binding; conditions: read-out: app Kd; SD, n = 2
FhuD2 [2] = biological target: T7, FhuD2 (Staphylococcus aureus, UniProt Q7BGA5); assay: Intrinsic Trp fluorescence quenching; format: binding; conditions: read-out: app Kd; SD, n = 2; cited from earlier work
FhuD2 [3] = biological target: T7, FhuD2; assay: Intrinsic Trp fluorescence quenching; format: binding; conditions: read-out: app Kd; SD, n = 2
W255A = W255A (Staphylococcus aureus, UniProt Q7BGA5, W279A); assay: Intrinsic Trp fluorescence quenching; format: binding; conditions: read-out: app Kd; SD, n = 2
W173A = W173A (Staphylococcus aureus, UniProt Q7BGA5, W197A); assay: Intrinsic Trp fluorescence quenching; format: binding; conditions: read-out: app Kd; SD, n = 2
FhuD2 [4] = assay: FhuD2-catalyzed iron exchange from holo-Tf to DFO-NBD with additives; format: biochemical, S. aureus; conditions: 25 mM additive, 4 μM holo-Tf, 2 μM DFO-NBD
Procedure, shortened: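 FhuD2 is a truncated S. aureus construct with the N-terminal signal peptide replaced by an N-terminal His6 tag, used at 100 nM with holo-transferrin as iron donor. The reaction is started by adding the DFO-NBD probe, and fluorescence (ex 475 nm, em 560 nm) is monitored continuously. Quenching is expressed as percentage change relative to a control containing DFO-NBD and FhuD2 without iron donor.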

FhuD2 Y256F (S. aureus) = assay: other fluorescence titration
[5] = 25 °C; cited from earlier work

Chain of N-His6-YxeB (P54941 21-321): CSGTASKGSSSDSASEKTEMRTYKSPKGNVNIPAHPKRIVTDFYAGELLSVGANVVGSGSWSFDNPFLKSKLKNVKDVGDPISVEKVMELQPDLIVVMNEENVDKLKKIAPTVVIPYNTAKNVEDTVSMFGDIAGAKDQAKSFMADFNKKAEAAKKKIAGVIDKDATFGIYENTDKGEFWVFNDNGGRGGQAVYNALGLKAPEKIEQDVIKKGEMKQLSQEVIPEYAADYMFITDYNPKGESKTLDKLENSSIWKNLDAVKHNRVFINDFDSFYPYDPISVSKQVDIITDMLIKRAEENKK
Chain of human holo-transferrin (P02787 20-698): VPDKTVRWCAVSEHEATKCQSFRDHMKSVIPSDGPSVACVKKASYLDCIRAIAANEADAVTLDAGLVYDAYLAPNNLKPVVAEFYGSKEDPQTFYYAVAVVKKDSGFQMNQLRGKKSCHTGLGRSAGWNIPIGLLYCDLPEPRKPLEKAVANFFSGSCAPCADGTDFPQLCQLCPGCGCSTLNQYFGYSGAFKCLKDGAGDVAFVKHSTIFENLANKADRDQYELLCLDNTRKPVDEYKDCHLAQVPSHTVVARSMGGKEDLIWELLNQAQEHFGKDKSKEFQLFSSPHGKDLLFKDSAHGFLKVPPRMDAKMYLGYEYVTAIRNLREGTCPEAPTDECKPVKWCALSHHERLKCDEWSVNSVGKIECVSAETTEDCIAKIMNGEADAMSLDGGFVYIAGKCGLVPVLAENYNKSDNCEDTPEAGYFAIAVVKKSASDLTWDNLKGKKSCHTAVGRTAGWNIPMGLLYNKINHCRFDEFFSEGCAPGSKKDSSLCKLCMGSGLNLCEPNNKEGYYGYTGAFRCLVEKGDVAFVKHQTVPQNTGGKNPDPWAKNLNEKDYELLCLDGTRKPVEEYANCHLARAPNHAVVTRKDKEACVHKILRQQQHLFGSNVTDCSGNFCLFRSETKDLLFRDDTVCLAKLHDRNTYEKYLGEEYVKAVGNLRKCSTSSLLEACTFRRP

Compound `CC(=O)N(O)CCCCCNC(=O)CCC(=O)N(O)CCCCCNC(=O)CCC(=O)N(O)CCCCCN` [DFOB, desferrioxamine B] has a Kd (N-His6-FhuD2) of 90 ± 10 nM, a Kd (N-His6-YxeB) of 30 ± 20 nM and a Kd (Y256F N-His6-FhuD2) of 80 ± 30 nM. It also gave a Kd (Y106F N-His6-FhuD2; app Kd) of 80 ± 20 nM, a Kd (R175A N-His6-FhuD2; app Kd) of 40 ± 9 nM and a Kd (W255A N-His6-FhuD2; app Kd) of 60 ± 20 nM. The Kd (Y254F N-His6-FhuD2; app Kd) was 50 ± 10 nM, the Kd (Y167F N-His6-FhuD2; app Kd) was 60 ± 9 nM and the Kd (Y169F N-His6-FhuD2; app Kd) was 70 ± 10 nM. It also gave a Kd (W173A N-His6-FhuD2; app Kd) of 100 ± 50 nM.

In the case of `CC(=O)N([O-])CCCCCNC(=O)CCC(=O)N([O-])CCCCCNC(=O)CCC(=O)N([O-])CCCCCNc1ccc([N+](=O)[O-])c2nonc12.[Fe+3]` [FO-NBD, ferrioxamine B-2-(4-nitro-2,1,3-benzoxadiazol-7-yl) conjugate], the “app Kd” value (N-His6-FhuD2; wild-type N-His6-FhuD2 100 nM, TBS buffer pH 7.4, one site binding model) is reported as “nanomolar affinity”, the “app Kd” value (N-His6-YxeB; wild-type N-His6-YxeB 100 nM, TBS buffer pH 7.4, one site binding model) is reported as “nanomolar affinity” and the “apparent log KFe” value ([1]; no FhuD2) is reported as 30.8 ± 0.3.

With `CC(=O)N([O-])CCCCCNC(=O)CCC(=O)N([O-])CCCCCNC(=O)CCC(=O)N([O-])CCCCCN.[Fe+3]` [FOB, ferrioxamine B] the Kd (Y256F N-His6-FhuD2; read-out: app Kd, FhuD2 variant Y256F) was 60 ± 10 nM, the Kd (Y106F N-His6-FhuD2; read-out: app Kd) was 40 ± 8 nM and the Kd (W255A N-His6-FhuD2; read-out: app Kd) was 60 ± 50 nM. It also gave a Kd (Y254F N-His6-FhuD2; read-out: app Kd) of 10 ± 2 nM, a Kd (Y167F N-His6-FhuD2; read-out: app Kd) of 40 ± 6 nM and a Kd (Y169F N-His6-FhuD2; read-out: app Kd) of 40 ± 9 nM. The Kd (W173A N-His6-FhuD2; read-out: app Kd) was 60 ± 8 nM, the “ability to serve as ferric iron donor to DFO-NBD” value (SBPs (FhuD2 or YxeB)) was “serve as a donor of ferric iron; also recorded: serve as iron donor substrates” and the “apparent log KFe” value ([1]; 1:1 stoichiometric complex with FhuD2) was 28.5 ± 0.1. For the same compound, the “apparent log KFe” value ([1]; no FhuD2) was 30.3 ± 0.4, the Kd (Y256F) was 60 ± 10 nM and the Kd (Y106F) was 40 ± 8 nM. It also gave a Kd (R175A) of 30 ± 9 nM, a Kd (Y254F) of 10 ± 2 nM and a Kd (Y169F) of 40 ± 9 nM. The Kd (FhuD2 [2]) was 30 ± 6 nM.

`O=C1CCC(=O)N(O)CCCCCNC(=O)CCC(=O)N(O)CCCCCNC(=O)CCC(=O)N(O)CCCCCN1.[Fe+3]` [FOE, ferrioxamine E] gave a Kd (FhuD2 [3]) of 50 ± 6 nM, a Kd (Y256F) of 40 ± 20 nM and a Kd (Y106F) of 80 ± 10 nM. For the same compound, the Kd (W255A) was 30 ± 9 nM, the Kd (Y169F) was 20 ± 2 nM and the Kd (W173A) was 90 ± 30 nM.

With `O=C([O-])O.[Na+]` [NaHCO3] the “effect on FhuD2-catalyzed exchange of iron from holo-Tf to DFO-NBD” value (FhuD2 [4]) was “no apparent effect”.

“human holo-transferrin (from UniProt P02787 20-698) (natural protein)” showed a Kd (FhuD2 Y256F (S. aureus)) of 70 nM.

“transferrin: human ferric holo-transferrin, host iron source and iron donor substrate” gave a Kd (R175A N-His6-FhuD2; read-out: app Kd) of 110 ± 30 nM, a Kd (W255A N-His6-FhuD2; read-out: app Kd) of 110 ± 80 nM and a Kd (Y254F N-His6-FhuD2; read-out: app Kd) of 90 ± 20 nM. It also gave a Kd (Y167F N-His6-FhuD2; read-out: app Kd) of 80 ± 20 nM, a Kd (Y169F N-His6-FhuD2; read-out: app Kd) of 110 ± 20 nM and a Kd (W173A N-His6-FhuD2; read-out: app Kd) of 140 ± 30 nM. The “log KFe” value [5] was “≈ 22”.
